From ChEMBL document CHEMBL4177603 (Bioorg Med Chem Lett, 2017)

Key:
[1] = biological target: Angiotensin-converting enzyme (Homo sapiens) (UniProt P12821); assay: Inhibition of ACE (unknown origin) at 10 uM by radioligand binding assay relative to control
[2] = Solubility of the compound in aqueous buffer at pH 4.2; format: physicochemical
[3] = Lipophilicity, log D of the compound at pH 7.4; format: physicochemical; settings: buffer
[4] = Solubility of the compound in aqueous buffer at pH 3.2; format: physicochemical
[5] = Terminal half-life in dog at 0.3 mg/kg, iv via infusion for 0.5 hrs; format: ADME, organism-based, Canis lupus familiaris; settings: in vivo, read-out: beta t1/2 (converted)
Outline: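 Dog IV pharmacokinetics, with half-life reported as two values: α (initial phase) and β (terminal phase) of the disposition profile.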

[6] = Clearance in dog blood at 0.3 mg/kg, iv via infusion for 0.5 hrs; format: ADME, organism-based, Canis lupus familiaris; settings: whole blood
Outline: (§1)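 Blood clearance was calculated from the measured plasma clearance and the measured blood:plasma ratio.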

[7] = Clearance in rat blood at 0.3 mg/kg, iv via infusion for 1 hr; format: ADME, organism-based; settings: whole blood; outline: as §1
[8] = Half-life in iv dosed mouse; format: ADME, organism-based; settings: in vivo
[9] = Clearance in iv dosed mouse blood; format: ADME, organism-based; settings: whole blood; outline: as §1
[10] = Protein binding in mouse plasma assessed as fraction unbound; format: ADME, cell-free
[11] = biological target: Beta-2 adrenergic receptor (Homo sapiens) (UniProt P07550); assay: Agonist activity at recombinant human beta2 receptor expressed in CHOK1 cells assessed as increase in cAMP accumulation at 10 uM after 30 mins by HTRF assay relative to control; format: functional, cell-based
[12] = biological target: Cannabinoid receptor 1 (Homo sapiens) (UniProt P21554); assay: Agonist activity at recombinant human CB1 receptor expressed in CHOK1 cells assessed as increase in cAMP accumulation at 10 uM after 20 mins by HTRF assay relative to control; format: functional, cell-based
Chain of Cannabinoid receptor 1 (Homo sapiens) (P21554 whole entry): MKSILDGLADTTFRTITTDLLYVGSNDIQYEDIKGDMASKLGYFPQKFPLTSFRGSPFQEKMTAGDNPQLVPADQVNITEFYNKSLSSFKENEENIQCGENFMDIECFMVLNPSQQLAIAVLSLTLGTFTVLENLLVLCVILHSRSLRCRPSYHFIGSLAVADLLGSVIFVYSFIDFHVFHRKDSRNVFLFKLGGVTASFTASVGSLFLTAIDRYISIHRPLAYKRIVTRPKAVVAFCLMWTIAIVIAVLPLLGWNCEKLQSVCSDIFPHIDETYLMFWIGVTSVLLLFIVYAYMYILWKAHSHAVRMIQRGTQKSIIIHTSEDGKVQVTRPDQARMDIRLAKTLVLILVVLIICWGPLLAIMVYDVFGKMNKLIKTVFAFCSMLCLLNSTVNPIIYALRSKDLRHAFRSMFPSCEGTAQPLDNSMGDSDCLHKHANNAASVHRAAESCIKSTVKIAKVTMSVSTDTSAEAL

[13] = biological target: Histamine H3 receptor (Homo sapiens) (UniProt Q9Y5N1); assay: Agonist activity at recombinant human H3 receptor expressed in CHOK1 cells assessed as increase in cAMP accumulation at 10 uM measured after 10 mins by HTRF assay relative to control; format: functional, cell-based
Chain of Histamine H3 receptor (Homo sapiens) (Q9Y5N1 whole entry): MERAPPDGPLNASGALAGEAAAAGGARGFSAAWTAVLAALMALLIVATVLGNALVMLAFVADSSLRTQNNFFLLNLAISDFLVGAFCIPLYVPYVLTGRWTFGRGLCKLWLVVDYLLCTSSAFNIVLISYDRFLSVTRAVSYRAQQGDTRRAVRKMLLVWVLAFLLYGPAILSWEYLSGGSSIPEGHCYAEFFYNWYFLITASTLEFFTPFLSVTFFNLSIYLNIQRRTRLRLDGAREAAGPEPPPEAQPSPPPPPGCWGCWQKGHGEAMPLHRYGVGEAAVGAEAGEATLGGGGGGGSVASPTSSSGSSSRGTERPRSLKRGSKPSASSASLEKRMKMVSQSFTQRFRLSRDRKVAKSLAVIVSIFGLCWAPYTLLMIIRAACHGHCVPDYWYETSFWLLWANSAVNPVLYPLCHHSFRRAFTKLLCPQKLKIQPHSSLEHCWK

[14] = biological target: Muscarinic acetylcholine receptor M2 (Homo sapiens) (UniProt P08172); assay: Agonist activity at recombinant human M2 receptor expressed in CHOK1 cells assessed as increase in cAMP accumulation at 10 uM measured after 10 mins by HTRF assay relative to control; format: functional, cell-based
Chain of Muscarinic acetylcholine receptor M2 (Homo sapiens) (P08172 whole entry): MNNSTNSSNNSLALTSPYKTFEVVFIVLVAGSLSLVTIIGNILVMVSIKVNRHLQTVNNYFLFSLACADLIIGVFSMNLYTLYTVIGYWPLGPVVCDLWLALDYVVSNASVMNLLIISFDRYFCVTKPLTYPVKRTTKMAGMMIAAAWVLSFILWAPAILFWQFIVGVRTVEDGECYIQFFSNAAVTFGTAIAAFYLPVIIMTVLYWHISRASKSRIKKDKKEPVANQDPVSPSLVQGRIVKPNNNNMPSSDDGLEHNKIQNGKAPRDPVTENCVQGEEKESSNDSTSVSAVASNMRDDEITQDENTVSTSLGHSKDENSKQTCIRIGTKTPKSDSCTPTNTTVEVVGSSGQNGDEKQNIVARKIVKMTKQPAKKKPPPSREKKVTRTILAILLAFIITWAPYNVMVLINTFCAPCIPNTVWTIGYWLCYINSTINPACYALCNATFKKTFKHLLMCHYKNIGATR

[15] = biological target: Substance-P receptor (Homo sapiens) (UniProt P25103); assay: Agonist activity at human NK1 receptor expressed in U373MG cells assessed as increase in calcium flux at 10 uM by fluorimetric method relative to control; format: functional, cell-based
[16] = biological target: T1, Alpha-1A adrenergic receptor (Homo sapiens) (UniProt P35348); assay: Antagonist activity at recombinant human alpha1a receptor expressed in CHOK1 cells assessed as inhibition of epinephrine-induced calcium flux at 10 uM by fluorescence assay relative to control; format: functional, cell-based
T1 sequence (whole entry): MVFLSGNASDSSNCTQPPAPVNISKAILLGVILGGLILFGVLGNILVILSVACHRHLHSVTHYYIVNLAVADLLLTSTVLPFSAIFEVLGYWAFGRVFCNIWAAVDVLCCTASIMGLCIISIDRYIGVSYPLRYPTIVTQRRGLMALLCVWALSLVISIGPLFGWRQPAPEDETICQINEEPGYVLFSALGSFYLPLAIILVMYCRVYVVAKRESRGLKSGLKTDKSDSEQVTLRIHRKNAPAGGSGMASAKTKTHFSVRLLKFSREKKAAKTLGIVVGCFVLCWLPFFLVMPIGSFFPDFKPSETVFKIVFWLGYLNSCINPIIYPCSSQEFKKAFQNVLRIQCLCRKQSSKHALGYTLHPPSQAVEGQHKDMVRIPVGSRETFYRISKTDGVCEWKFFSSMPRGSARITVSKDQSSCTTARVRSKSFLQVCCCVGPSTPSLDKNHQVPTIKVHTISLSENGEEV

[17] = biological target: Cannabinoid receptor 1 (Homo sapiens) (UniProt P21554); assay: Antagonist activity at recombinant human CB1 receptor expressed in CHOK1 cells assessed as inhibition of CP 55940-induced cAMP accumulation at 10 uM after 20 mins by HTRF assay relative to control; format: functional, cell-based
[18] = biological target: Histamine H1 receptor (Homo sapiens) (UniProt P35367); assay: Antagonist activity at human H1 receptor expressed in HEK293 cells assessed as inhibition of histamine-induced calcium flux at 10 uM by fluorimetric method relative to control; format: functional, cell-based
[19] = biological target: GABA-A receptor; alpha-1/beta-2/gamma-2 (Homo sapiens) (UniProt P14867+P47870+P18507); assay: Displacement of [3H]muscimol from recombinant human GABAalpha1beta2gamma2 at 10 uM measured after 120 mins by scintillation counting method; format: protein-complex assay
Homo sapiens = species on record: Homo sapiens; assay: Inhibition of sodium channel site2 (unknown origin) at 10 uM by radioligand binding assay relative to control
[20] = biological target: Acetylcholinesterase (Homo sapiens) (UniProt P22303); assay: Inhibition of recombinant human AChE at 10 uM using acetylthiocholine as substrate measured after 30 mins by spectrophotometric method relative to control
Chain of Acetylcholinesterase (Homo sapiens) (P22303 whole entry): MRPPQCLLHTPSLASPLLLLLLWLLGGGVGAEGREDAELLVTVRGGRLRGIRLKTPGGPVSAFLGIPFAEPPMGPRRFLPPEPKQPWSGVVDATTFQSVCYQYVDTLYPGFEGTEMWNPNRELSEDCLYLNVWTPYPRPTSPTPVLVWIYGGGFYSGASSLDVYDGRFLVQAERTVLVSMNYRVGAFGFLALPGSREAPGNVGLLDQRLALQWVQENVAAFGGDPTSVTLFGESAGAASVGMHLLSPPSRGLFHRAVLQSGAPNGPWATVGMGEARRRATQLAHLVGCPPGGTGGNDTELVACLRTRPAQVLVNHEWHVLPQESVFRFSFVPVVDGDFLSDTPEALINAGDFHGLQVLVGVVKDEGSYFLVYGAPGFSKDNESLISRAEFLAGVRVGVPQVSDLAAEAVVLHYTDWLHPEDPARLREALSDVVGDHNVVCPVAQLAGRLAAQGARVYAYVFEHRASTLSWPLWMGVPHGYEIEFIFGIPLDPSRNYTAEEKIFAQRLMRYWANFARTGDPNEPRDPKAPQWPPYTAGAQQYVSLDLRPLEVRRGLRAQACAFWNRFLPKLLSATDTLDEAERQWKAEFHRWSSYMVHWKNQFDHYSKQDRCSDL

monoamine oxidase = monoamine oxidase (Homo sapiens, UniProt P21397+P27338); assay: Inhibition of monoamine oxidase (unknown origin) at 10 uM relative to control; format: protein assay
[21] = biological target: cGMP-inhibited 3',5'-cyclic phosphodiesterase 3B (Homo sapiens) (UniProt Q13370); assay: Inhibition of recombinant human PDE3B at 10 uM using [3H]cAMP as substrate measured after 20 mins by scintillation counting method relative to control
[22] = biological target: Tyrosine-protein kinase Lck (Homo sapiens) (UniProt P06239); assay: Inhibition of recombinant human LCK at 10 uM using Ulight-Poly GAT[EAY(1:1:1)]n as substrate after 10 mins by LANCE assay
[23] = biological target: Proto-oncogene tyrosine-protein kinase Src (Homo sapiens) (UniProt P12931); assay: Inhibition of recombinant human SRC at 10 uM using Ulight-Poly GAT[EAY(1:1:1)]n as substrate after 10 mins by LANCE assay
Chain of Proto-oncogene tyrosine-protein kinase Src (Homo sapiens) (P12931 2-536 limits assumed): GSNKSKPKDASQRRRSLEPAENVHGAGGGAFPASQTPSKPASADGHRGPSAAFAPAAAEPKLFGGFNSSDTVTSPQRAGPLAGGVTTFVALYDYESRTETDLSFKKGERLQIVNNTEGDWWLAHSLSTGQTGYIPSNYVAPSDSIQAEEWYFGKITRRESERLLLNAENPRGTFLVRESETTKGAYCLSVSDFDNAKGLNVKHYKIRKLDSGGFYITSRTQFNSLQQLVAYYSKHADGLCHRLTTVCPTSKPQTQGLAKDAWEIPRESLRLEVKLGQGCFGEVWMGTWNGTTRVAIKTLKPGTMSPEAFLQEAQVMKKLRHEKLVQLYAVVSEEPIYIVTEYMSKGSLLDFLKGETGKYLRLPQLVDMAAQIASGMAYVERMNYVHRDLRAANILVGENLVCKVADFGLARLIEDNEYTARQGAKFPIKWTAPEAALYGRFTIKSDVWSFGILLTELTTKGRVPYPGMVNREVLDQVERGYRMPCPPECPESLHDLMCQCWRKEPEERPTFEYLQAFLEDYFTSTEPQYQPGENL

[24] = biological target: Androgen receptor (Homo sapiens) (UniProt P10275); assay: Displacement of [3H]methyltrienolone from human androgen receptor at 10 uM after 1440 mins by scintillation counting method
Chain of Androgen receptor (Homo sapiens) (P10275 whole entry): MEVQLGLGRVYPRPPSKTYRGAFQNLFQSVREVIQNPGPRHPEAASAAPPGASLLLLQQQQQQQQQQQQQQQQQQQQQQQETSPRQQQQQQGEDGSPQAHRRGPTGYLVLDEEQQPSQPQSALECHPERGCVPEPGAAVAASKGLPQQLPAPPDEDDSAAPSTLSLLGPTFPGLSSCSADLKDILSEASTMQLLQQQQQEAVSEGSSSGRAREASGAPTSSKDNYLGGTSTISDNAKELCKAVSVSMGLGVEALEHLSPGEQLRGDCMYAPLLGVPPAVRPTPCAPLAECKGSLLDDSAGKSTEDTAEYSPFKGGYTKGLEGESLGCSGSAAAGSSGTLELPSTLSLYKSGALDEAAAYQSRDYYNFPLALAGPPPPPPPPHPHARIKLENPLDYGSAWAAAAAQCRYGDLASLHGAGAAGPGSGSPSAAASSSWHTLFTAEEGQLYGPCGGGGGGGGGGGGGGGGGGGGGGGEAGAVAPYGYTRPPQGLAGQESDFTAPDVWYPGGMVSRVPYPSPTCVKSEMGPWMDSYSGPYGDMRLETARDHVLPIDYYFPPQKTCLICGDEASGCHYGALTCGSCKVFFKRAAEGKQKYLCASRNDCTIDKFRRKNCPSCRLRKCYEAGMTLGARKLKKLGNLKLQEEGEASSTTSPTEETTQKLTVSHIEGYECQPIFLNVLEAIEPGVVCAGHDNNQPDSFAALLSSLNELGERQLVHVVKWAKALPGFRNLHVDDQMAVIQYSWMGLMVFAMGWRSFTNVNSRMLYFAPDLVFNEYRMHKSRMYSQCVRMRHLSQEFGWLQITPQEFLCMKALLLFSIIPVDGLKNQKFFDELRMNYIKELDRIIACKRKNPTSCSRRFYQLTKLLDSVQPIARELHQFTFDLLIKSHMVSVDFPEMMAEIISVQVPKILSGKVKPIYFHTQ

[25] = biological target: D(1A) dopamine receptor (Homo sapiens) (UniProt P21728); assay: Displacement of [3H]SCH 23390 from recombinant human D1 receptor at 10 uM after 60 mins by scintillation counting method
Chain of D(1A) dopamine receptor (Homo sapiens) (P21728 whole entry): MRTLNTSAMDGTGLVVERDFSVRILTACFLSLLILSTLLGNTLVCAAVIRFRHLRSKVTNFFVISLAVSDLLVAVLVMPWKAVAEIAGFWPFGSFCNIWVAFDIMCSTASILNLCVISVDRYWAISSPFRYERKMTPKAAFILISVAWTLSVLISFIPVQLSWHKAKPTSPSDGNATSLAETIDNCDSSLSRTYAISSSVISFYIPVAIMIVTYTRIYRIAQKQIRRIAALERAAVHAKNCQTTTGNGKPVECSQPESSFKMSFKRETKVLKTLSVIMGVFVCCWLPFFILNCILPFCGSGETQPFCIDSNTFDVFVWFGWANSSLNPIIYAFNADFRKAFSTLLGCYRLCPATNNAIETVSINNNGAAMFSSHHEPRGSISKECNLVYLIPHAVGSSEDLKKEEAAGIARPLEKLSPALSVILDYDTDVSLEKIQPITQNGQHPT

[26] = biological target: 5-hydroxytryptamine receptor 1B (Homo sapiens, UniProt P28222); assay: Agonist activity at human 5-HT1B receptor expressed in HeLa cells assessed as increase in cAMP accumulation measured after 20 mins by HTRF method; format: functional, cell-based
Chain of 5-hydroxytryptamine receptor 1B (P28222 whole entry): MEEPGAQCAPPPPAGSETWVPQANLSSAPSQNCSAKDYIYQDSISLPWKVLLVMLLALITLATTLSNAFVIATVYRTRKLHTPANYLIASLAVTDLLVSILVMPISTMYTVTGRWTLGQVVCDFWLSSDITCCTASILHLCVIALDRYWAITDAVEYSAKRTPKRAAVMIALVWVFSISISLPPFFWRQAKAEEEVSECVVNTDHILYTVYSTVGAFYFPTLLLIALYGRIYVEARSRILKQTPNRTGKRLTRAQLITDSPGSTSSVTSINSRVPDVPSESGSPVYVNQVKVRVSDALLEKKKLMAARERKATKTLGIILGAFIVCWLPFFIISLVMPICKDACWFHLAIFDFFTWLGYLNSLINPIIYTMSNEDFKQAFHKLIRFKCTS

[27] = Displacement of [3H]diltiazem from L-type calcium channel diltiazem binding site in rat brain after 120 mins by scintillation counting method
[28] = Inhibition of sodium channel site2 (unknown origin) by radioligand binding assay relative to control; set-up: species or system Homo sapiens
[29] = biological target: Prostaglandin G/H synthase 2 (Homo sapiens, UniProt P35354); assay: Inhibition of recombinant human COX2 using arachidonic acid as substrate measured after 5 mins by fluorescence assay
Chain of Prostaglandin G/H synthase 2 (P35354 whole entry): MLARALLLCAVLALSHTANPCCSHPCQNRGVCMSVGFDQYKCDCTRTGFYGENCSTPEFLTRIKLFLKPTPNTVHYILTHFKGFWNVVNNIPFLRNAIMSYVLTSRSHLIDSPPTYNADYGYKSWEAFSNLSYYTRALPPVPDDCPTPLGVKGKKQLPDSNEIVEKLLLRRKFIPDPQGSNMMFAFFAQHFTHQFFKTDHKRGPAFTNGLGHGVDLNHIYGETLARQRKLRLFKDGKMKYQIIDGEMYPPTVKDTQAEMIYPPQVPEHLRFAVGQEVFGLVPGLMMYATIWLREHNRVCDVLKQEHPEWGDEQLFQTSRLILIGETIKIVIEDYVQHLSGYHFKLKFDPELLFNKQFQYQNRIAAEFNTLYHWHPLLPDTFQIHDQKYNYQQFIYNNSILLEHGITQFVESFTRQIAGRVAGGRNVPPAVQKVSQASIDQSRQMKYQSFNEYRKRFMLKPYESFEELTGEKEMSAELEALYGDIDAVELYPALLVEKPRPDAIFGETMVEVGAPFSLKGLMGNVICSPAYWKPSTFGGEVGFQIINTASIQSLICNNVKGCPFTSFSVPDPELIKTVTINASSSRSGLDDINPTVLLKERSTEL

In the case of `N#Cc1cc(S(=O)(=O)Nc2ncns2)ccc1Oc1ccc(-c2cccc(C(F)(F)F)c2)cc1-c1ccnc(CNCCC2CCNCC2)c1`, the inhibition [1] is reported as -8%, the solubility [2] is reported as over 1170 µg/mL and the logD [3] is reported as 2.37 to 2.4. It also gave a solubility [4] of over 906 µg/mL, a half-life [5] of 5.9 h and a clearance [6] of 39.8 mL/min/kg. For the same compound, the clearance [7] was 178 mL/min/kg, the half-life [8] was 0.66 h and the clearance [9] was 67.2 mL/min/kg. For the same compound, the fraction unbound [10] was 0.00281, the Activity [11] was 1% and the Activity [12] was -7%. For the same compound, the Activity [13] was 7%, the Activity [14] was -9% and the Activity [15] was 0%. The inhibition [16] was 23%, the inhibition [17] was 11% and the inhibition [18] was -5%. The inhibition [19] was 0%, the inhibition (Homo sapiens) was 92% and the inhibition [20] was 15%. For the same compound, the inhibition at 10 µM (monoamine oxidase) was 16%, the inhibition [21] was -1% and the inhibition [22] was 43%. It also gave an inhibition [23] of 9%, an inhibition [24] of 27% and an inhibition [25] of 60%. For the same compound, the EC50 [26] was over 10 µM, the IC50 [27] was 5.3 µM and the Ki [27] was 4.12 µM. It also gave an IC50 [28] of 0.048 µM, a Ki [28] of 0.043 µM and an IC50 [29] of 3.65 µM.
